Experimental data from ChEMBL document CHEMBL4052618, “Design, synthesis, SAR discussion, in vitro and in vivo evaluation of novel selective EGFR modulator to inhibit L858R/T790M double mutants” (Eur J Med Chem, 2017).

Key:
[1] = Half life in rat hepatocytes; assay type: ADME, cell-based, Hepatocyte
[2] = Half life in rat liver microsomes; assay type: ADME, microsome
[3] = Half life in Sprague-Dawley rat at 1 mg/kg, iv by LC-MS/MS analysis; assay type: ADME, organism-based; settings: in vivo
How it was run: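 Male Sprague-Dawley rats (200-240 g) were dosed either by tail vein at 1 mg/kg in 2% DMSO/20% PEG400/78% buffered saline or by oral gavage at 10 mg/kg in 0.5% methylcellulose. Blood was drawn by orbital sinus puncture at 2 min to 24 h into heparin, and plasma was analysed by LC/MS/MS in SRM mode. Parameters came from non-compartmental analysis.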

[4] = Cmax in Sprague-Dawley rat at 10 mg/kg, po administered via gavage after 24 hrs by LC-MS/MS analysis; assay type: ADME, organism-based; design: dose 10 mg/kg, route oral; settings: in vivo
How it was run: (§1)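 Male Sprague-Dawley rats (200-240 g) received 1 mg/kg by tail-vein injection in 2% DMSO, 20% PEG400 and 78% buffered saline, or 10 mg/kg by oral gavage in 0.5% methylcellulose. Orbital sinus blood was drawn into heparinized tubes at 2, 5, 15 and 30 min and at 1, 2, 4, 8, 12 and 24 h, then centrifuged. Plasma was measured by LC/MS/MS in SRM mode, with non-compartmental analysis.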

[5] = Oral bioavailability in Sprague-Dawley rat at 10 mg/kg administered via gavage after 24 hrs by LC-MS/MS analysis; assay type: ADME, organism-based; settings: in vivo; how it was run: as §1
[6] = Intrinsic clearance in dog liver microsomes; assay type: ADME, Canis lupus familiaris, microsome; settings: read-out: CLH
[7] = Half life in mouse liver microsomes; assay type: ADME, microsome
[8] = Intrinsic clearance in mouse liver microsomes; assay type: ADME, microsome; settings: read-out: CLH
[9] = Clearance in Sprague-Dawley rat at 1 mg/kg, iv after 24 hrs by LC-MS/MS analysis; assay type: ADME, organism-based; settings: in vivo; how it was run: as §1
[10] = MRT in Sprague-Dawley rat at 10 mg/kg, po administered via gavage by LC-MS/MS analysis; assay type: ADME, organism-based; settings: in vivo; how it was run: as §1
[11] = test system: NCI-H1975; test: Antiproliferative activity against human NCI-H1975 cells harboring EGFR L858R/T790M double mutant; assay type: functional, cell-based
How it was run: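 A431 was grown in EMEM with 10% FBS; HCC827 and NCI-H1975 were grown in RPMI-1640 with 10% FBS. Cell viability experiments were repeated at least three times.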

[12] = Intrinsic clearance in monkey liver microsomes; assay type: ADME, Macaca mulatta, microsome; settings: rhesus monkey, read-out: CLH
[13] = Intrinsic clearance in rat hepatocytes assessed per million cells; assay type: ADME, cell-based, Hepatocyte
[14] = Half life in dog liver microsomes; assay type: ADME, Canis lupus familiaris, microsome
[15] = Intrinsic clearance in rat liver microsomes; assay type: ADME, microsome; settings: read-out: CLH
[16] = Half life in human hepatocytes; assay type: ADME, cell-based, Hepatocyte
[17] = Half life in monkey liver microsomes; assay type: ADME, Macaca mulatta, microsome; settings: rhesus monkey
[18] = Tmax in Sprague-Dawley rat at 10 mg/kg, po administered via gavage by LC-MS/MS analysis; assay type: ADME, organism-based; settings: in vivo; how it was run: as §1
[19] = MRT in Sprague-Dawley rat at 1 mg/kg, iv by LC-MS/MS analysis; assay type: ADME, organism-based; settings: in vivo; how it was run: as §1
[20] = test system: A-431; test: Antiproliferative activity against human A431 cells harboring wild-type EGFR; assay type: functional, cell-based
[21] = biological target: Epidermal growth factor receptor (Homo sapiens, UniProt P00533); test: Inhibition of human recombinant cytoplasmic GST-tagged EGFR (668 to 1210 residues) expressed in baculovirus using TK-substrate-biotin preincubated for 15 mins followed by substrate addition measured after 60 mins by FRET-based Z'-Lyte assay
[22] = biological target: Epidermal growth factor receptor (Homo sapiens, UniProt P00533, L858R); test: Inhibition of human recombinant cytoplasmic GST-tagged EGFR L858R mutant expressed in baculovirus using TK-substrate-biotin preincubated for 15 mins followed by substrate addition measured after 60 mins by FRET-based Z'-Lyte assay
[23] = biological target: Epidermal growth factor receptor (Homo sapiens, UniProt P00533, L858R/T790M); test: Inhibition of human recombinant cytoplasmic GST-tagged EGFR T790M/L858R double mutant (668 to 1210 residues) expressed in baculovirus using TK-substrate-biotin preincubated for 15 mins followed by substrate addition measured after 60 mins by FRET-based Z'-Lyte assay
[24] = test system: HCC827; test: Antiproliferative activity against human HCC827 cells harboring EGFR E746-A750 deletion mutant; assay type: functional, cell-based
[25] = species on record: Homo sapiens; test: Selectivity ratio of IC50 for human recombinant cytoplasmic GST-tagged EGFR (668 to 1210 residues) to IC50 for human recombinant cytoplasmic GST-tagged EGFR T790M/L858R double mutant (668 to 1210 residues)
How it was run: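 HTRF kinase assay on wild-type EGFR and the T790M/L858R mutant, with TK-substrate-biotin, ATP, 1 mM DTT, 1 mM MnCl2 and 5 mM MgCl2. Serially diluted compounds in 1% DMSO were preincubated with kinase for 15 min. The reaction was started with ATP plus substrate, run 60 min at room temperature, then stopped with Strep-XL665/TK Ab-Cryptate and read after 1 h. Run in duplicate, at least three independent IC50 determinations.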

Epidermal growth factor receptor (Homo sapiens, UniProt P00533, L858R), sequence (P00533 25-1210 L858R limits assumed): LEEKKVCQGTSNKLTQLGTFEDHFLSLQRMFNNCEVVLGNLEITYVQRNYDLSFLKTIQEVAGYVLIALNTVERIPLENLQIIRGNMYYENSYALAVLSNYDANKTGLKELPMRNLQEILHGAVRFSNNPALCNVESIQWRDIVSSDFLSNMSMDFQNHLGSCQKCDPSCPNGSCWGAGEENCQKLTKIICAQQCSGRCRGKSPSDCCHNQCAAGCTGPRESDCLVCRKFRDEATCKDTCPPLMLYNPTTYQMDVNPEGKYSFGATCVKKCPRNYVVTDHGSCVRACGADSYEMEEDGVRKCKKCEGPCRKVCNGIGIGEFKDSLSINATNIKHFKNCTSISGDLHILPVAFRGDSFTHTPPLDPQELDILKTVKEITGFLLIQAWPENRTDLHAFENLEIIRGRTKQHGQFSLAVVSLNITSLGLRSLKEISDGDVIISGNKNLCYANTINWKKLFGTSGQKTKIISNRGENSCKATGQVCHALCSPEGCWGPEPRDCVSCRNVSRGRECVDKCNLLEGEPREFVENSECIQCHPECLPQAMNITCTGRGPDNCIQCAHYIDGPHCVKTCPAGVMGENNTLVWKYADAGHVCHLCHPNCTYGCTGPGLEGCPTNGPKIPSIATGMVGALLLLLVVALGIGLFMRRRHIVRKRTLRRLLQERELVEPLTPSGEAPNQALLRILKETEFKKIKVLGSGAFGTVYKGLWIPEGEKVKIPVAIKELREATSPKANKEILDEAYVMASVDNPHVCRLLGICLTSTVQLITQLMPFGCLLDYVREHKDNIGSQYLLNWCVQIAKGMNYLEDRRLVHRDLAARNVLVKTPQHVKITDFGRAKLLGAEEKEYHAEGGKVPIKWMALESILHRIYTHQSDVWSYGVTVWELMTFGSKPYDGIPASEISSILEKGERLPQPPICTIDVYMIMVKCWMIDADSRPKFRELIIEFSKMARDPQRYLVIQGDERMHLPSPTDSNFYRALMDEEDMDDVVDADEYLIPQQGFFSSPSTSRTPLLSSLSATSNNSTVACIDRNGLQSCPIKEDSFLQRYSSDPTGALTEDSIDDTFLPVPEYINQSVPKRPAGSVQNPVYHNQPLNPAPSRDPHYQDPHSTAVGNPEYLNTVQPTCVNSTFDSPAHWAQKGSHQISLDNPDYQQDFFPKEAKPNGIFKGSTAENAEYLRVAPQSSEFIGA
Epidermal growth factor receptor (Homo sapiens, UniProt P00533), sequence (P00533 whole entry, the tested form may be a part): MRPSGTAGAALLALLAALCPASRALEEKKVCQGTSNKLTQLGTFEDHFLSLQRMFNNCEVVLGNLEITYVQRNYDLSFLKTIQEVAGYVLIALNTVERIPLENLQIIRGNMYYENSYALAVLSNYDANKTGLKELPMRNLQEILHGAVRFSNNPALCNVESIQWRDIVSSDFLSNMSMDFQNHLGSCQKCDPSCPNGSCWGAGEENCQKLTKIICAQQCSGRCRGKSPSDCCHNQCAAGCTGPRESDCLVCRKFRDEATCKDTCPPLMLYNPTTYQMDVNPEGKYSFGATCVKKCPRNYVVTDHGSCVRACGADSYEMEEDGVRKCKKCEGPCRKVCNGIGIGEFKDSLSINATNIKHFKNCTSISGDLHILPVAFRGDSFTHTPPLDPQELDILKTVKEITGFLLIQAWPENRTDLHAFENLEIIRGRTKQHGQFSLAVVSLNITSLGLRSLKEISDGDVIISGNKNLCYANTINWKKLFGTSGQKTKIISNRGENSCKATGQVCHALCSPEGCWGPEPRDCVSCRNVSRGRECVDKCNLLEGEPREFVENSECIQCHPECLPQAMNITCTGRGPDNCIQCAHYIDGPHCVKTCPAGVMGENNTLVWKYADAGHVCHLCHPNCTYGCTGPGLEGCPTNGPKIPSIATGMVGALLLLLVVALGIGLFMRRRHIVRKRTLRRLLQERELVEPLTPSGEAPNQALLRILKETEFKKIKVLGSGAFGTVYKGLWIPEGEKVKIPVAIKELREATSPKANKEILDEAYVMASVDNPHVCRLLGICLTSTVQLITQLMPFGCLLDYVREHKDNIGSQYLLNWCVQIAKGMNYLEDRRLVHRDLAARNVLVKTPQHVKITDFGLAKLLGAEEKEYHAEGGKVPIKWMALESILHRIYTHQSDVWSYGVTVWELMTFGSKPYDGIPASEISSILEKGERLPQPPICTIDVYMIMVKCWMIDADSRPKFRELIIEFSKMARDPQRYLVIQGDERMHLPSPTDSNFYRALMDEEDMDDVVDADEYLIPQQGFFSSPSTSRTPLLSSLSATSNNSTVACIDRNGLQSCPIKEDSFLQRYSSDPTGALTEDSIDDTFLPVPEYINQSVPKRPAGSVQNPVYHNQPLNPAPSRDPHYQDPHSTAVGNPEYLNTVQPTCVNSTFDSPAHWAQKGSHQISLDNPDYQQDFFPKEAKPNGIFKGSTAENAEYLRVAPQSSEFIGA
Epidermal growth factor receptor (Homo sapiens, UniProt P00533, L858R/T790M), sequence (P00533 25-1210 T790M/L858R limits assumed): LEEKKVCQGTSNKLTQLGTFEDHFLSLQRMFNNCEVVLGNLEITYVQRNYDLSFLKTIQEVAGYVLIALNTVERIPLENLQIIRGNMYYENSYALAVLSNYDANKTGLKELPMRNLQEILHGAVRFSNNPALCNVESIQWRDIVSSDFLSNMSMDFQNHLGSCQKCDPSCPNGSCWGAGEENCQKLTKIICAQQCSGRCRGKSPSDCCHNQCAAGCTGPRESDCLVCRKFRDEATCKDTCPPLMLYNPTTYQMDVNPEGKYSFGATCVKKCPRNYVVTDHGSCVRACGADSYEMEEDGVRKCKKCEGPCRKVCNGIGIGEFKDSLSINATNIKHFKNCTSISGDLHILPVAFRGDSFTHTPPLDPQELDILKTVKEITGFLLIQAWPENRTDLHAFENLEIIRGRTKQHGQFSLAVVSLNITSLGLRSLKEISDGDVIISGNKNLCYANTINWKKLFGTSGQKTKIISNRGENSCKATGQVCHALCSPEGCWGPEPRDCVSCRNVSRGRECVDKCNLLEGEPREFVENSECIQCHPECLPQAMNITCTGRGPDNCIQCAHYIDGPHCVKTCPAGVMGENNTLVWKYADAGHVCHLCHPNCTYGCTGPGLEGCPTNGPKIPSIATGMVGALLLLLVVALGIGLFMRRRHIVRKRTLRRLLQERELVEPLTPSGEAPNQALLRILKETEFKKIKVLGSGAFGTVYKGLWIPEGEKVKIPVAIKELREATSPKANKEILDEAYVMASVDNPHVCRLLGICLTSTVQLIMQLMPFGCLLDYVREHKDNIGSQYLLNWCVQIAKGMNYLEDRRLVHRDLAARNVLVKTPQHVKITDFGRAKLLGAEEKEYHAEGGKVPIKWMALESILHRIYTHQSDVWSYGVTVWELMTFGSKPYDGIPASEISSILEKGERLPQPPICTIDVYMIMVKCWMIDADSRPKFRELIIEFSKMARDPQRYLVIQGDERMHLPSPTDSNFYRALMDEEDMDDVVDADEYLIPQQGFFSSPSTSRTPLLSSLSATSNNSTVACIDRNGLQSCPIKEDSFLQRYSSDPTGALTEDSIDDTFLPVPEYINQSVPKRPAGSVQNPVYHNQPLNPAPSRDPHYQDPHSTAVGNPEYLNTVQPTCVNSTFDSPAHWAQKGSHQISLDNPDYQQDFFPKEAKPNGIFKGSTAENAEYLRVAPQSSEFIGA

| SMILES | IC50 [11] [nM] | IC50 [20] [nM] | IC50 ([21]; read-out: IC50) [nM] | IC50 [22] [nM] | IC50 [23] [nM] | IC50 [24] [nM] | Ratio IC50 [25] | also measured |
| --- | --- | --- | --- | --- | --- | --- | --- | --- |
| C=CC(=O)Nc1cc(Nc2nccc(-c3cn(C)c4ccccc34)n2)c(OC)cc1N(C)CCN(C)C [OSIMERTINIB] | […] |  |  |  |  |  |  | half-life [1]: […]; half-life [2]: 62.4 min; half-life [3]: […]; Cmax [4]: […]; bioavailability [5]: […]; CLint scaled [6]: […]; half-life [7]: […]; CLint scaled [8]: […]; clearance [9]: […]; MRT [10]: […]; CLint scaled [12]: […]; CLH [13]: […]; half-life [14]: […]; CLint scaled [15]: […]; half-life [16]: […]; half-life [17]: […]; Tmax [18]: […]; MRT [19]: […] |
| C=CC(=O)Nc1cc(Nc2nccc(-c3cn4c5c(cccc35)CCC4)n2)c(OC)cc1N1CCC(CN(C)C)C1 (stereo unspecified) | 99.9 | 514 | 8.8 | 4 | 1.9 | 71.7 |  |  |
| C=CC(=O)Nc1cc(Nc2nccc(-c3cn4c5c(cccc35)CCC4)n2)c(OC)cc1N1CCNC(=O)C1 |  |  |  | 428 | 1230 |  |  | IC50 [21]: Not Active |
| C=CC(=O)Nc1cc(Nc2cc(-c3cn4c5c(cccc35)CCC4)nc(OC)n2)c(OC)cc1N(C)CCN(C)C |  |  | 543 | 181 | 22 |  |  |  |
| C=CC(=O)Nc1cc(Nc2nccc(-n3cc(C)c4ccccc43)n2)c(OC)cc1N(C)CCN(C)C |  |  | 715 | 186 | 287 |  | 2.5 |  |
| C=CC(=O)Nc1cc(Nc2cc(-c3cn4c5c(cccc35)CCC4)ncn2)c(OC)cc1N(C)CCN(C)C | 37.8 | 122 | 3.1 | 1.2 | 2.6 | 24.3 |  |  |
| C=CC(=O)Nc1cc(Nc2nccc(-c3cn4c5c(cccc35)CCC4)n2)c(OC)cc1N(C)CC(=O)N(C)C |  |  | > 1000 | 498 | 278 |  | > 3.6 |  |
| C=CC(=O)Nc1cc(Nc2ncnc(-c3cn(C)c4ccccc34)c2OC)c(OC)cc1N(C)CCN(C)C |  |  | 222 | 55.5 | 212 |  | 1 |  |
| C=CC(=O)Nc1cc(Nc2nccc(-c3cn4c5c(cccc35)CCC4)n2)c(OC)cc1N1CC(CN(C)C)C1 | 166 | 1470 | 202 | 11.6 | 6.7 | 290 |  |  |
| C=CC(=O)Nc1cc(Nc2nccc(-n3ncc4ccccc43)n2)c(OC)cc1N(C)CCN(C)C |  |  |  | > 600 | > 600 |  |  | IC50 [21]: Not Active |
| C=CC(=O)Nc1cc(Nc2ncnc(-c3cn(C)c4ccccc34)c2F)c(OC)cc1N(C)CCN(C)C |  |  | 32.1 | 9.9 | 94.8 |  | 0.34 |  |
| C=CC(=O)Nc1cc(Nc2nccc(-c3cn4c5c(cccc35)CCC4)n2)c(OC)cc1N1CCN(C)CC1 |  |  | 877 | 64.3 | 55.5 |  | 15.8 |  |
| C=CC(=O)Nc1cc(Nc2nccc(-c3cn4c5c(cccc35)CCC4)n2)c(OC)cc1N1CC(N(C)C)C1 | 143 | 1120 | 63.9 | 13.6 | 4.9 | 98.2 |  |  |
| C=CC(=O)Nc1cc(Nc2nccc(-c3cn4c5c(cccc35)CCC4)n2)c(OC)cc1N(C)CCO |  |  | 838 | 192 | 34.8 |  | 24.1 |  |
| C=CC(=O)Nc1cc(Nc2cc(-c3cn(C)c4ccccc34)nc(OC)n2)c(OC)cc1N(C)CCN(C)C | 210 | > 10000 | 636 | 123 | 10.9 | 925 |  |  |
| C=CC(=O)Nc1cc(Nc2nccc(-c3cn4c5c(cccc35)CCC4)n2)c(OC)cc1N(C)CCN(C)C(C)=O |  |  | > 1000 | 386 | 188 |  | > 5.3 |  |
| C=CC(=O)Nc1cc(Nc2cc(-c3cn(C)c4ccccc34)ncn2)c(OC)cc1N(C)CCN(C)C | 33.8 | 128 | 2.3 | 2.2 | 1.6 | 16.2 |  |  |
| C=CC(=O)Nc1cc(Nc2cc(-c3cn(C)c4ccccc34)nc(C)n2)c(OC)cc1N(C)CCN(C)C |  |  | 192 | 46.5 | 60.6 |  | 3.2 |  |
| C=CC(=O)Nc1cc(Nc2nc(OC)cc(-c3cn(C)c4ccccc34)n2)c(OC)cc1N(C)CCN(C)C | 320 | > 10000 | 685 | 155 | 13 | 1170 |  |  |
| C=CC(=O)Nc1cc(Nc2nccc(-c3cn4c5c(cccc35)CCC4)n2)c(OC)cc1N1CC(CCN(C)C)C1 |  |  | 251 | 14.5 | 11.8 |  | 21.3 |  |
